# Measurements reported in paper PMC9988221 (Journal of Clinical Psychopharmacology, 2023).
# Like-named read-outs stand apart in the source and are kept apart here. Marks after values point to notes of the source that are not given here.
# Experiments:
# [1] = format: in vivo, human; conditions: for AUC(0-t) / AUC(0-inf) / Cmax / half-life: male, human; for AUC(0-t) / AUC(0-inf) / Cmax / half-life / AUC0–tz, gMean / Cmax, gMean: plasma; for AUC(0-t): AUC0–tz; for AUC(0-inf): AUC0–∞; for AUC0–tz, Adjusted gMean Ratio (90% CI) / Cmax, Adjusted gMean Ratio (90% CI): probe drug + steady-state BI 425809 25 mg vs probe drug only
# [2] = biological target: P-gp (Homo sapiens, UniProt P08183); format: in vitro ADME; conditions: Caco-2 cell monolayer; zosuquidar 1 μM, BI 425809 1-100 μM
# P-gp, sequence (P08183 whole entry): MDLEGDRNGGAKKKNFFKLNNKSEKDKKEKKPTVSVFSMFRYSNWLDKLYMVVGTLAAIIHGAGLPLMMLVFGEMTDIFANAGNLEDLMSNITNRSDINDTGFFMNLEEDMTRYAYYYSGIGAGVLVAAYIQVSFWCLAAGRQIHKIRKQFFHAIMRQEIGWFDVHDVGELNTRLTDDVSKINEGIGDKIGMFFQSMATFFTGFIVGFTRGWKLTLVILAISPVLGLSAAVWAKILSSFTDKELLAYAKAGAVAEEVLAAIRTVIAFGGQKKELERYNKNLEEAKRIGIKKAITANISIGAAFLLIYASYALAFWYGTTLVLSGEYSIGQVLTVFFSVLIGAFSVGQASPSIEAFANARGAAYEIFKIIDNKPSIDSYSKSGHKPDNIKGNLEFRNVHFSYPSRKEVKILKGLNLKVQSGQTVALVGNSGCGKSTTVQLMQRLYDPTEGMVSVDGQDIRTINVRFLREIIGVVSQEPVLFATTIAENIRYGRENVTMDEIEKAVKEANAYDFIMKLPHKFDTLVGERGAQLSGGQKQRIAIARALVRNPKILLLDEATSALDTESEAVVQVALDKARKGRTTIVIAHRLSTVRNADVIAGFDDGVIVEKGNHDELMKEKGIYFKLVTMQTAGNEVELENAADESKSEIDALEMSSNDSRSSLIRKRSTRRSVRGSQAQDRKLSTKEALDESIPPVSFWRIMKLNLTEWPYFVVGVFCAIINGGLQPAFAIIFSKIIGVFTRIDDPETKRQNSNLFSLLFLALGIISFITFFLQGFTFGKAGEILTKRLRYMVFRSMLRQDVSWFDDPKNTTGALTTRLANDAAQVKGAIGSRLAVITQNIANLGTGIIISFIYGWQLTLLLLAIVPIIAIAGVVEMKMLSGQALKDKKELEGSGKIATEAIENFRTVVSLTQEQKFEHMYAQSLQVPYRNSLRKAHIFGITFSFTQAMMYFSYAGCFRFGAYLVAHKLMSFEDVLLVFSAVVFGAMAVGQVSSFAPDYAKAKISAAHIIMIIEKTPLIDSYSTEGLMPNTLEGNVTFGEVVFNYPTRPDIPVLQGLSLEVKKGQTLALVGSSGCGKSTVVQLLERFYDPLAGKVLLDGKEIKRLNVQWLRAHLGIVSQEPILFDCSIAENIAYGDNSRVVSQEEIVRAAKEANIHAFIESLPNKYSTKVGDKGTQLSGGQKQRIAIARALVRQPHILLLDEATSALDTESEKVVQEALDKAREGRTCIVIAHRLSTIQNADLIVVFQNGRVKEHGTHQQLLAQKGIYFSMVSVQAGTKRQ
# Summary of the method: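 Bidirectional Caco-2 monolayer transport in HBSS with 15 mM HEPES, pH 7.4, after 30 min equilibration. [³H]digoxin (1 μM) went in the donor side, and test compound (1–100 μM) or zosuquidar (1 μM) on both sides. After 30 min preincubation, sampling ran to 90 min and was read by scintillation counting. Papp gave the B-to-A/A-to-B efflux ratio, and IC50 with slope factor came from nonlinear regression of efflux ratio against inhibitor concentration.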
# [3] = arithmetic mean (SD), +BI 425809 25 mg at steady state
# [4] = gMean, Probe Drug + BI 425809 25 mg once daily at steady state, healthy males
# [5] = gMean, Probe Drug Only, healthy males
# [6] = probe drug alone (cocktail or digoxin alone)
# [7] = +BI 425809 25 mg at steady state
# [8] = Probe Drug + BI 425809 25 mg once daily at steady state, healthy males
Structure (SMILES),"AUC(0-t) [1, 3]","AUC(0-t) [1, 4]","AUC(0-t) [1, 5]","AUC(0-inf) [1, 3]","Cmax [1, 3]","Cmax [1, 4]","Cmax [1, 5]","AUC0–tz, Adjusted gMean Ratio (90% CI) [1]","Cmax, Adjusted gMean Ratio (90% CI) [1]","Cmax, arithmetic mean (SD) [1, 6]","AUC0–tz, arithmetic mean (SD) [1, 7]","AUC0–∞, arithmetic mean (SD) [1, 7]","AUC0–tz, gMean [1, 8]","Cmax, gMean [1, 8]","AUC0–tz, gMean ([1]; Probe Drug Only, healthy males)","AUC0–tz, arithmetic mean (SD) [1, 6]","AUC0–∞, arithmetic mean (SD) [1, 6]","Cmax, gMean ([1]; Probe Drug Only, healthy males)",also measured
"Cc1ncc2n1-c1ccc(Cl)cc1C(c1ccccc1F)=NC2 [Midazolam, midazolam]",16.7 ng·h/mL,16.6 ng·h/mL,23.5 ng·h/mL,17.4 ng·h/mL,6.9 ng/mL,6.6 ng/mL,8.5 ng/mL,70.6 (63.9–78.1) %,77.6 (67.3–89.4) %,9.03 (3.3)* ng/mL,–,–,–,–,–,–,–,–,"decrease of the adjusted gMean ratio ([1]; BI 425809 25 mg once daily): 29.4%; half-life ([1]; t1/2, gMean (geometric coefficient of variation), on a background of steady-state BI 425809): 2.8 h; t1/2, gMean (geometric coefficient of variation) ([1]; midazolam alone): 3.3 [22.8] hours; AUC0–tz, Adjusted gMean Ratio (90% CI) ([1]; listed as midazolam): 70.6%; Cmax, Adjusted gMean Ratio (90% CI) ([1]; listed as midazolam): 77.6%"
CC(=O)C[C@@H](c1ccccc1)c1c(O)c2ccccc2oc1=O [S-warfarin],–,–,–,–,–,–,–,–,–,–,"15,600.0 (3590.0) ng⋅h/mL","17,000.0 (3880.0) ng⋅h/mL","15,205.1 ng⋅h/mL",553.7 ng/mL,"15,107.9 ng⋅h/mL","15,400.0 (3480.0) ng⋅h/mL","16,900.0 (3870.0) ng⋅h/mL",–,–
"C[C@H]1O[C@@H](O[C@H]2[C@@H](O)C[C@H](O[C@H]3[C@@H](O)C[C@H](O[C@H]4CC[C@@]5(C)[C@H](CC[C@@H]6[C@@H]5C[C@@H](O)[C@]5(C)[C@@H](C7=CC(=O)OC7)CC[C@]65O)C4)O[C@@H]3C)O[C@@H]2C)C[C@H](O)[C@@H]1O [Digoxin, digoxin]",10 ng·h/mL,9.5 ng·h/mL,9.7 ng·h/mL,20.1 ng·h/mL,–,–,–,97.9 (86.6–110.6) %,100.6 (86.9–116.5) %,1.1 (0.3) ng/mL,–,–,–,1.1 ng/mL,–,–,–,1.1 ng/mL,"Cmax, arithmetic mean (SD) [1, 7]: 1.1 (0.3) ng/mL; half-life ([1]; t1/2, arithmetic mean (SD), +BI 425809 25 mg at steady state): 54.2 h; adjusted gMean ratios for AUC0–tz and Cmax (in words) ([1]; presence vs absence of steady-state BI 425809): within ±4% of 100%"
O[C@@H](COc1cccc2ncccc12)CN1CCN([C@@H]2c3ccccc3[C@@H]3[C@H](c4ccccc42)C3(F)F)CC1 [zosuquidar],–,–,–,–,–,–,–,–,–,–,–,–,–,–,–,–,–,–,effect on P-gp-mediated transcellular transport of digoxin (in words) [2]: inhibited
CC(=O)C[C@H](c1ccccc1)c1c(O)c2ccccc2oc1=O [R-warfarin],–,–,–,–,–,–,–,–,–,–,"23,000.0 (5360.0) ng⋅h/mL","27,500.0 (7200.0) ng⋅h/mL","22,457.1 ng⋅h/mL",541.8 ng/mL,"22,615.1 ng⋅h/mL","23,000.0 (4860.0) ng⋅h/mL","27,900.0 (6680.0) ng⋅h/mL",525.0 ng/mL,–
"COc1ccc2[nH]c([S+]([O-])Cc3ncc(C)c(OC)c3C)nc2c1 (centres unmarked) [Omeprazole, omeprazole]",–,430 ng·h/mL,483 ng·h/mL,609 ng·h/mL,257 ng/mL,225 ng/mL,220 ng/mL,–,–,–,604.0 (733.0) ng⋅h/mL,–,–,–,–,–,–,–,–
